Measured values as given in ChEMBL document CHEMBL1649255, “Impact of novel human immunodeficiency virus type 1 reverse transcriptase mutations P119S and T165A on 4'-ethynylthymidine analog resistance profile” (Antimicrob Agents Chemother, 2009).

Key:
[1] = test system: Human immunodeficiency virus 1; assay: Antiviral activity against HIV1 pNL4-3 harboring Reverse transcriptase P119S/T165A mutant gene infected in TZM-bl cells after 72 hrs by luciferase assay; assay type: functional, organism-based; details: Human immunodeficiency virus 1, pNL4-3, TZM-bl
Outline: (§1)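 TZM-bl cells (LTR-driven luciferase reporter) at 5 × 10^4 per well in RPMI 1640 with 10% dialyzed FBS. They were preincubated 16 h at 37°C with a range of 4′-Ed4T, d4T, 3TC or AZT, then infected with NL4-3-derived clones at MOI 0.01. After 72 h, lysates were read for luciferase, with uninfected background subtracted. EC50 is from % of no-drug signal, reported as mean ± SD of three experiments.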

[2] = test system: Human immunodeficiency virus 1; assay: Antiviral activity against wild-type HIV1 pNL4-3 infected in TZM-bl cells by luciferase assay; assay type: functional, organism-based; details: Human immunodeficiency virus 1, pNL4-3, TZM-bl; outline: as §1
[3] = test system: Human immunodeficiency virus 1; assay: Antiviral activity against HIV1 pNL4-3 harboring Reverse transcriptase P119S/T165A/M184V mutant gene infected in TZM-bl cells after 72 hrs by luciferase assay; assay type: functional, organism-based; details: Human immunodeficiency virus 1, pNL4-3, TZM-bl; outline: as §1
[4] = test system: Human immunodeficiency virus 1; assay: Antiviral activity against HIV1 pNL4-3 harboring Reverse transcriptase T165A mutant gene infected in TZM-bl cells after 72 hrs by luciferase assay; assay type: functional, organism-based; details: Human immunodeficiency virus 1, pNL4-3, TZM-bl; outline: as §1
[5] = test system: Human immunodeficiency virus 1; assay: Antiviral activity against HIV1 pNL4-3 harboring Reverse transcriptase T165A/M184V mutant gene infected in TZM-bl cells after 72 hrs by luciferase assay; assay type: functional, organism-based; details: Human immunodeficiency virus 1, pNL4-3, TZM-bl; outline: as §1
[6] = test system: Human immunodeficiency virus 1; assay: Antiviral activity against HIV1 pNL4-3 harboring chimeric pTKD infected in TZM-bl cells after 72 hrs by luciferase assay; assay type: functional, organism-based; details: Human immunodeficiency virus 1, pNL4-3, TZM-bl; outline: as §1
[7] = test system: Human immunodeficiency virus 1; assay: Antiviral activity against HIV1 pNL4-3 harboring Reverse transcriptase P119S mutant gene infected in TZM-bl cells after 72 hrs by luciferase assay; assay type: functional, organism-based; details: Human immunodeficiency virus 1, pNL4-3, TZM-bl; outline: as §1
[8] = test system: Human immunodeficiency virus 1; assay: Antiviral activity against HIV1 pNL4-3 harboring Reverse transcriptase M184V mutant gene infected in TZM-bl cells after 72 hrs by luciferase assay; assay type: functional, organism-based; details: Human immunodeficiency virus 1, pNL4-3, TZM-bl; outline: as §1
[9] = test system: Human immunodeficiency virus 1; assay: Antiviral activity against HIV1 pNL4-3 harboring Reverse transcriptase P119S/M184V mutant gene infected in TZM-bl cells after 72 hrs by luciferase assay; assay type: functional, organism-based; details: Human immunodeficiency virus 1, pNL4-3, TZM-bl; outline: as §1
[10] = target: Human immunodeficiency virus type 1 reverse transcriptase (Human immunodeficiency virus 1, UniProt Q72547, T165A); assay: Inhibition of HIV1 Reverse transcriptase T165A mutant
Outline: (§2)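 Steady-state inhibition of dTTP incorporation used 2.5 nM wild-type or mutant RT and 250 nM DNA/RNA 23-mer/36-mer primer/template. Apparent dTTP Km was measured across varied 4′-Ed4TTP or d4TTP to give Ki. Ki/Km(dTTP) served as the inhibition index.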

[11] = test system: Human immunodeficiency virus type 1 reverse transcriptase (Human immunodeficiency virus 1), Q72547 [P119S]; assay: Ratio of Ki to Km for HIV1 Reverse transcriptase P119S mutant; outline: as §2
[12] = test system: Human immunodeficiency virus type 1 reverse transcriptase (Human immunodeficiency virus 1), Q72547 [P119S,T165A,M184V]; assay: Ratio of Ki to Km for HIV1 Reverse transcriptase P119S/T165A/M184V mutant; outline: as §2
[13] = target: Human immunodeficiency virus type 1 reverse transcriptase (Human immunodeficiency virus 1, UniProt Q72547, M184V/P119S); assay: Inhibition of HIV1 Reverse transcriptase P119S/M184V mutant; outline: as §2
[14] = target: Human immunodeficiency virus type 1 reverse transcriptase (Human immunodeficiency virus 1, UniProt Q72547, M184V); assay: Inhibition of HIV1 Reverse transcriptase M184V mutant; outline: as §2
[15] = target: Human immunodeficiency virus type 1 reverse transcriptase (Human immunodeficiency virus 1, UniProt Q72547, M184V/P119S/T165A); assay: Inhibition of HIV1 Reverse transcriptase P119S/T165A/M184V mutant; outline: as §2
[16] = test system: Human immunodeficiency virus type 1 reverse transcriptase (Human immunodeficiency virus 1), Q72547 [T165A,M184V]; assay: Ratio of Ki to Km for HIV1 Reverse transcriptase T165A/M184V mutant; outline: as §2
[17] = target: Human immunodeficiency virus type 1 reverse transcriptase (Human immunodeficiency virus 1, UniProt Q72547); assay: Inhibition of wild-type HIV1 Reverse transcriptase
Outline: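 Same steady-state dTTP incorporation reaction: 250 nM DNA 23-mer/RNA 36-mer primer/template, 2.5 nM RT, Tris-HCl pH 8.0/NaCl/MgCl2/DTT/BSA buffer, 37°C. The analog triphosphate inhibitor was added at various concentrations. Apparent dTTP Km was measured at each inhibitor level to derive Ki, and Ki/Km(dTTP) was used as an inhibition-efficiency index.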

[18] = target: Human immunodeficiency virus type 1 reverse transcriptase (Human immunodeficiency virus 1, UniProt Q72547, P119S/T165A); assay: Inhibition of HIV1 Reverse transcriptase P119S/T165A mutant; outline: as §2
[19] = test system: Human immunodeficiency virus type 1 reverse transcriptase (Human immunodeficiency virus 1), Q72547 [M184V]; assay: Ratio of Ki to Km for HIV1 Reverse transcriptase M184V mutant; outline: as §2
[20] = test system: Human immunodeficiency virus type 1 reverse transcriptase (Human immunodeficiency virus 1), Q72547 [P119S,M184V]; assay: Ratio of Ki to Km for HIV1 Reverse transcriptase P119S/M184V mutant; outline: as §2
[21] = target: Human immunodeficiency virus type 1 reverse transcriptase (Human immunodeficiency virus 1, UniProt Q72547, M184V/T165A); assay: Inhibition of HIV1 Reverse transcriptase T165A/M184V mutant; outline: as §2
[22] = target: Human immunodeficiency virus type 1 reverse transcriptase (Human immunodeficiency virus 1, UniProt Q72547, P119S); assay: Inhibition of HIV1 Reverse transcriptase P119S mutant; outline: as §2
[23] = test system: Human immunodeficiency virus type 1 reverse transcriptase (Human immunodeficiency virus 1), Q72547 [P119S,T165A]; assay: Ratio of Ki to Km for HIV1 Reverse transcriptase P119S/T165A mutant; outline: as §2
[24] = target: Human immunodeficiency virus type 1 reverse transcriptase (Human immunodeficiency virus 1) (UniProt Q72547); assay: Ratio of Ki to Km for wild-type HIV1 Reverse transcriptase; outline: as §2
[25] = test system: Human immunodeficiency virus type 1 reverse transcriptase (Human immunodeficiency virus 1), Q72547 [T165A]; assay: Ratio of Ki to Km for HIV1 Reverse transcriptase T165A mutant; outline: as §2

`C=C[C@@]1(CO)C=C[C@H](n2cc(C)c(=O)[nH]c2=O)O1` gave an EC50 [1] of 0.35 µM, an EC50 [2] of 0.37 µM and an EC50 [3] of 1.96 µM. For the same molecule, the EC50 [4] was 0.58 µM, the EC50 [5] was 1.32 µM and the EC50 [6] was 2.1 µM. The EC50 [7] was 0.51 µM, the EC50 [8] was 0.98 µM and the EC50 [9] was 1.38 µM.

`C=C[C@@]1(COP(=O)(O)OP(=O)(O)OP(=O)(O)O)C=C[C@H](n2cc(C)c(=O)[nH]c2=O)O1` was tested, and the Ki [10] was 0.08 µM, the Ki/Km [11] was 0.85 and the Ki/Km [12] was 4.9. For the same molecule, the Ki [13] was 0.64 µM, the Ki [14] was 0.21 µM and the Ki [15] was 0.73 µM. The Ki/Km [16] was 6, the Ki [17] was 0.054 µM and the Ki [18] was 0.024 µM. The Ki/Km [19] was 1.7, the Ki/Km [20] was 3.6 and the Ki [21] was 0.66 µM. It also gave a Ki [22] of 0.11 µM, a Ki/Km [23] of 0.34 and a Ki/Km [24] of 0.45. The Ki/Km [25] was 0.8.

`Nc1ccn([C@@H]2CS[C@H](CO)O2)c(=O)n1` [LAMIVUDINE] was tested, and the EC50 [1] was 2.1 µM, the EC50 [2] was 0.65 µM and the EC50 [3] was greater than 60 µM. It also gave an EC50 [4] of 1.08 µM, an EC50 [5] greater than 60 µM and an EC50 [6] greater than 60 µM. The EC50 [7] was 0.47 µM, the EC50 [8] was greater than 60 µM and the EC50 [9] was greater than 60 µM.

Work on `Cc1cn([C@H]2C=C[C@@H](COP(=O)(O)OP(=O)(O)OP(=O)(O)O)O2)c(=O)[nH]c1=O` [STAVUDINE TRIPHOSPHATE] yielded a Ki [10] of 0.21 µM, a Ki/Km [11] of 2.1 and a Ki/Km [12] of 7. It also gave a Ki [13] of 0.48 µM, a Ki [14] of 0.79 µM and a Ki [15] of 1.05 µM. It also gave a Ki/Km [16] of 2.7, a Ki [17] of 0.63 µM and a Ki [18] of 0.37 µM. For the same molecule, the Ki/Km [19] was 6.6, the Ki/Km [20] was 2.7 and the Ki [21] was 0.3 µM. It also gave a Ki [22] of 0.64 µM, a Ki/Km [23] of 5.3 and a Ki/Km [24] of 5.3. For the same molecule, the Ki/Km [25] was 2.1.

For `Cc1cn([C@H]2C=C[C@@H](CO)O2)c(=O)[nH]c1=O` [STAVUDINE], the EC50 [1] was 2.48 µM, the EC50 [2] was 1.25 µM and the EC50 [3] was 1.28 µM. The EC50 [4] was 1.46 µM, the EC50 [5] was 1.5 µM and the EC50 [6] was 1 µM. For the same molecule, the EC50 [7] was 1.44 µM, the EC50 [8] was 1.4 µM and the EC50 [9] was 1.55 µM.

For `Cc1cn([C@H]2C[C@H](N=[N+]=[N-])[C@@H](CO)O2)c(=O)[nH]c1=O` [ZIDOVUDINE], the EC50 [1] was 0.026 µM, the EC50 [2] was 0.023 µM and the EC50 [3] was 0.053 µM. The EC50 [4] was 0.022 µM, the EC50 [5] was 0.024 µM and the EC50 [6] was 0.008 µM. For the same molecule, the EC50 [7] was 0.017 µM, the EC50 [8] was 0.011 µM and the EC50 [9] was 0.011 µM.
